Measured values from ChEMBL document CHEMBL1125417, “Development of a series of phenyltetrazole leukotriene D4 (LTD4) receptor antagonists” (J Med Chem, 1992).
Activity calls are given as the source filed them. The rule behind the calls is not given here.

These compounds were tested against T1, Cysteinyl leukotriene receptor 1 (Cavia porcellus) (UniProt Q2NNR5) (assay: Antagonistic activity against leukotriene D4 (LTD4) receptor).
T1 sequence (whole entry): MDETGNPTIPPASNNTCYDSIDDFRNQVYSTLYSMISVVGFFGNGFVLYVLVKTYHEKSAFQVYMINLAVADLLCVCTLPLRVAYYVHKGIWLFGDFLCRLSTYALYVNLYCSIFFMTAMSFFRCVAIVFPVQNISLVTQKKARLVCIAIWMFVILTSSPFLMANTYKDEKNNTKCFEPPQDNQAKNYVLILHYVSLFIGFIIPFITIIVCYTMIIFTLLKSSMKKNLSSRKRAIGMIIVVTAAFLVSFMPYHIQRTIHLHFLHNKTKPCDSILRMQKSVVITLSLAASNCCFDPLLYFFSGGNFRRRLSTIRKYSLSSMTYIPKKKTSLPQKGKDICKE
Assay type: functional
In short: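 Isolated tissue strips in baths of physiological salt solution (mM: NaCl 118.2, NaHCO₃ 24.8, dextrose 10.0, Ca²⁺ 1.2) at 37 °C, gassed with 95% O₂/5% CO₂, under 0.5 g resting tension. Cumulative LTD₄ concentration–response curves were recorded. Each antagonist was in contact with the tissue for 30 min before the final LTD₄ curve.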

Question: How did the pKB turn out when CCCCCCCCCCOc1ccc(-c2nnn(CCCCc3nnn[nH]3)n2)cc1 was run?
Answer: The pKB was 5.09.

Question: NC(=O)CCCCn1nnc(-c2ccc(OCCCCc3ccccc3)cc2)n1 was tested. Which pKB did it give?
Answer: The pKB was 5.41.

Question: How did the pKB turn out when FC(F)(F)CCCCCOc1ccc(-c2nnn(CCCCc3nnn[nH]3)n2)cc1 was run?
Answer: Its pKB is 5.82.

Question: For c1ccc2oc(COc3ccc(-c4nnn(CCCCc5nnn[nH]5)n4)cc3)cc2c1, which pKB is on record?
Answer: The pKB was 6.36.

Question: Which pKB does the source give for FC(F)(F)CCCCCCCOc1ccc(-c2nnn(CCCCc3nnn[nH]3)n2)cc1 here?
Answer: The pKB was 5.43.

Question: How did the pKB turn out when O=C(O)CCCCn1nnc(-c2ccc(OCCCCc3ccccc3)cc2)n1 was run?
Answer: Its pKB is 5.97.

Question: For c1ccc(CCCCOc2ccc(-c3nnn(CCCc4nnn[nH]4)n3)cc2)cc1, which pKB is on record?
Answer: Its pKB is 6.86.

Question: Which pKB does the source give for c1ccc(CCCCCCOc2ccc(-c3nnn(CCCCc4nnn[nH]4)n3)cc2)cc1 here?
Answer: The pKB was 5.83.

Question: With c1ccc(CCCCOc2ccc(-c3nnn(CCCCCc4nnn[nH]4)n3)cc2)cc1 as the compound, how does the pKB read?
Answer: The pKB was 6.54.

Question: c1ccc2nc(COc3ccc(-c4nnn(CCCCc5nnn[nH]5)n4)cc3)ccc2c1 was tested. Which pKB did it give?
Answer: Its pKB is 6.68.

What follows are compounds tested on Cysteinyl leukotriene receptor 1 (Cavia porcellus) (assay: Antagonist activity tested against Cysteinyl leukotriene D4 receptor).

Question: With c1ccc(CCCCOc2ccc(-c3nnn(CCCCCCc4nnn[nH]4)n3)cc2)cc1 as the compound, how does the pKB read?
Answer: The pKB was 6.24.

Question: With c1ccc(CCCCOc2ccc(-c3nnn(CCCCc4nnn[nH]4)n3)cc2)cc1 as the compound, how does the pKB read?
Answer: Its pKB is 6.91.

Question: Which pKB does the source give for c1ccc(CCCCn2nnc(-c3ccc(OCCCCc4nnn[nH]4)cc3)n2)cc1 here?
Answer: The pKB was 5.8.

Question: With c1ccc(CCCCOc2ccc(-c3nnnn3CCCCc3nnn[nH]3)cc2)cc1 as the compound, how does the pKB read?
Answer: Its pKB is 6.31.

Question: For Cc1ccccc1S(=O)(=O)NC(=O)NC(=O)CCCCn1nnc(-c2ccc(OCCCCc3ccccc3)cc2)n1, which pKB is on record?
Answer: Its pKB is 5.86.

Question: With c1cc(-c2nnn(CCCCc3nnn[nH]3)n2)ccc1OCCCCc1nn[nH]n1 as the compound, how does the pKB read?
Answer: The pKB was “inactive”.

Question: O=C(O)c1cccc(Cn2nnnc2-c2cccc(CSc3ccc4ccccc4n3)c2)c1 was tested. Which pKB did it give?
Answer: The pKB was 6.2.

Question: Which pKB does the source give for FC(F)(F)CCCCOc1ccc(-c2nnn(CCCCc3nnn[nH]3)n2)cc1 here?
Answer: The pKB was 5.92.

Question: Which pKB does the source give for c1ccc(CCCCOc2cccc(-c3nnn(CCCCc4nnn[nH]4)n3)c2)cc1 here?
Answer: Its pKB is 5.38.

Question: c1ccc(CCCCOc2ccc(-c3nnn(CCCCCCCCc4nnn[nH]4)n3)cc2)cc1 was tested. Which pKB did it give?
Answer: The pKB was 5.7.

Question: How did the pKB turn out when O=C(O)c1ccccc1Cn1nnc(-c2cccc(CSc3ccc4ccccc4n3)c2)n1 was run?
Answer: Its pKB is 7.02.

Question: c1ccc(CCOc2ccc(-c3nnn(CCCCc4nnn[nH]4)n3)cc2)cc1 was tested. Which pKB did it give?
Answer: Its pKB is 6.51.

Question: c1cc(CSc2ccc3ccccc3n2)cc(-c2nnn(CCCCc3nnn[nH]3)n2)c1 was tested. Which pKB did it give?
Answer: Its pKB is 6.57.

Question: Which pKB does the source give for Cc1ccccc1S(=O)(=O)NC(=O)CCCCn1nnc(-c2ccc(OCCCCc3ccccc3)cc2)n1 here?
Answer: Its pKB is 5.92.

Question: With c1ccc(CCCCOc2ccc(-c3nn[nH]n3)cc2)cc1 as the compound, how does the pKB read?
Answer: The pKB was 5.92.

Question: How did the pKB turn out when O=C(O)c1ccccc1Cn1nnc(-c2ccc(CSc3ccc4ccccc4n3)cc2)n1 was run?
Answer: Its pKB is 5.87.

Question: How did the pKB turn out when c1ccc(CCCCCOc2ccc(-c3nnn(CCCCc4nnn[nH]4)n3)cc2)cc1 was run?
Answer: The pKB was 5.9.

Question: Which pKB does the source give for N#CNC(=O)CCCCn1nnc(-c2ccc(OCCCCc3ccccc3)cc2)n1 here?
Answer: Its pKB is 6.1.

Question: For O=C(O)c1cccc(Cn2nnc(-c3cccc(CSc4ccc5ccccc5n4)c3)n2)c1, which pKB is on record?
Answer: The pKB was 5.62.

Question: With c1ccc(CCCCOc2ccc(-c3nnn(CCCCCCCc4nnn[nH]4)n3)cc2)cc1 as the compound, how does the pKB read?
Answer: The pKB was 5.96.

Question: With O=C(O)c1ccc(Cn2nnc(-c3cccc(CSc4ccc5ccccc5n4)c3)n2)cc1 as the compound, how does the pKB read?
Answer: The pKB was 5.88.

Question: How did the pKB turn out when CCCOc1ccc(-c2nnn(CCCCc3nnn[nH]3)n2)cc1 was run?
Answer: The pKB was 5.52.

Question: c1ccc(CCCOc2ccc(-c3nnn(CCCCc4nnn[nH]4)n3)cc2)cc1 was tested. Which pKB did it give?
Answer: Its pKB is 6.79.
